The source made the active and inactive calls. The calls are words filed in the database; no cut-off is given here.
Key:
Rhizopus arrhizus [1] = assay: Antimicrobial activity against Rhizopus oryzae isolate 4153 after 24 hrs in RMPI 1640 medium by broth microdilution method; assay type: functional, organism-based
Procedure, shortened: (§1)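 Colistin was serially diluted from 64 to 0.06 μg/ml in RPMI 1640 with glucamine and without bicarbonate. Fresh spores from 48–72 h YAG plates were added at 0.5 × 10^4 to 4 × 10^4 cells/ml. Plates were incubated 24 h at 37°C. MIC was read visually as the lowest concentration giving 100% growth inhibition.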

Rhizopus arrhizus [2] = assay: Antimicrobial activity against Rhizopus oryzae assessed as cytoplasmic vacuolar swelling and bleb formation at 32 ug/ml by transmission electron microscopy; assay type: functional, organism-based
Rhizopus homothallicus [3] = assay: Antimicrobial activity against Rhizopus homothallicus isolate 5790 after 24 hrs in RMPI 1640 medium by broth microdilution method; assay type: functional; procedure, shortened: as §1
Rhizopus arrhizus [4] = assay: Antimicrobial activity against Rhizopus oryzae isolate 5879 after 24 hrs in RMPI 1640 medium by broth microdilution method; assay type: functional, organism-based
Procedure, shortened: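 Broth microdilution in RPMI 1640 with […], without bicarbonate. Colistin was serially diluted 64 to 0.06 μg/ml. Spores came from YAG plates grown 48–72 h at 37°C, were filtered and counted, and were inoculated at 0.5 × 10^4 to 4 × 10^4 cells/ml. Plates were incubated 24 h at 37°C. MIC was read visually as the lowest concentration giving 100% growth inhibition.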

Rhizopus homothallicus [5] = assay: Antimicrobial activity against Rhizopus homothallicus isolate 5910 after 24 hrs in yeast nitrogen base complete medium by broth microdilution method; assay type: functional
Procedure, shortened: (§2)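 Broth microdilution in YNB complete medium with colistin at 128 to 0.12 μg/ml. Freshly collected spores were inoculated at 0.5 × 10^4 to 4 × 10^4 cells/ml and incubated 24 h at 37°C. MIC was read visually as the lowest concentration with complete (100%) growth inhibition.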

Rhizopus [6] = assay: Antimicrobial activity against Rhizopus sp. isolate 4523 after 24 hrs in yeast nitrogen base complete medium by broth microdilution method; assay type: functional, organism-based
Procedure, shortened: (§3)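 Microdilution was done in yeast nitrogen base complete medium, with colistin serially diluted 128 to 0.12 μg/ml. Spores were harvested from YAG plates (48–72 h, 37°C), washed, filtered and counted, then added at 0.5 × 10^4 to 4 × 10^4 cells/ml. After 24 h at 37°C, MIC was taken visually as the lowest concentration with complete growth inhibition.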

Rhizopus homothallicus [7] = assay: Antimicrobial activity against Rhizopus homothallicus isolate 5790 after 24 hrs in yeast nitrogen base complete medium by broth microdilution method; assay type: functional; procedure, shortened: as §2
Mucor circinelloides [8] = assay: Antimicrobial activity against Mucor circinelloides isolate 4480 after 24 hrs in yeast nitrogen base complete medium by broth microdilution method; assay type: functional, organism-based; procedure, shortened: as §2
Rhizopus arrhizus [9] = assay: Antimicrobial activity against Rhizopus oryzae isolate 4549 after 24 hrs in yeast nitrogen base complete medium by broth microdilution method; assay type: functional, organism-based; procedure, shortened: as §2
[10] = test system: Cunninghamella bertholletiae; assay: Antimicrobial activity against Cunninghamella bertholletiae isolate 6733 after 24 hrs in RMPI 1640 medium by broth microdilution method; assay type: functional, organism-based; procedure, shortened: as §1
Rhizopus arrhizus [11] = assay: Antimicrobial activity against Rhizopus oryzae isolate 5496 after 24 hrs in yeast nitrogen base complete medium by broth microdilution method; assay type: functional, organism-based; procedure, shortened: as §2
Rhizopus arrhizus [12] = assay: Antimicrobial activity against Rhizopus oryzae assessed as reduction in hyphal viability at 8 ug/ml after 24 hrs by XTT assay; assay type: functional, organism-based
Procedure, shortened: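 R. oryzae mycelia were shaken at 37°C in RPMI 1640 with colistin, amphotericin B or both; drug-free RPMI served as control. At 0, 2, 6 and 24 h, pellets received XTT (1 mg) plus menadione (0.17 mg) in 1 ml PBS for 1 h at 37°C, then OD405 was read. Viability is drug OD405 divided by control OD405; at least three experiments.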

Rhizopus arrhizus [13] = assay: Antimicrobial activity against Rhizopus oryzae isolate 4549 after 24 hrs in RMPI 1640 medium by broth microdilution method; assay type: functional, organism-based; procedure, shortened: as §1
Rhizopus [14] = assay: Antimicrobial activity against […] isolate 6254 after 24 hrs in RMPI 1640 medium by broth microdilution method; assay type: functional, organism-based; procedure, shortened: as §1
Rhizopus arrhizus [15] = assay: Antimicrobial activity against Rhizopus oryzae isolate 3140 after 24 hrs in RMPI 1640 medium by broth microdilution method; assay type: functional, organism-based; procedure, shortened: as §1
Rhizopus homothallicus [16] = assay: Antimicrobial activity against Rhizopus homothallicus isolate 6360 after 24 hrs in yeast nitrogen base complete medium by broth microdilution method; assay type: functional; procedure, shortened: as §2
Rhizopus arrhizus [17] = assay: Antimicrobial activity against Rhizopus oryzae isolate 5799 after 24 hrs in yeast nitrogen base complete medium by broth microdilution method; assay type: functional, organism-based; procedure, shortened: as §3
[18] = test system: Cunninghamella bertholletiae; assay: Antimicrobial activity against Cunninghamella bertholletiae isolate 6733 after 24 hrs in yeast nitrogen base complete medium by broth microdilution method; assay type: functional, organism-based; procedure, shortened: as §2
Rhizopus [19] = assay: Antimicrobial activity against […] isolate 6254 after 24 hrs in yeast nitrogen base complete medium by broth microdilution method; assay type: functional, organism-based; procedure, shortened: as §2
Rhizopus arrhizus [20] = assay: Antimicrobial activity against Rhizopus oryzae at 32 ug/disk after 24 hrs by disk diffusion method; assay type: functional, organism-based
Procedure, shortened: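 Paper disks loaded with 8, 16 or 32 μg colistin were placed on agar plates inoculated with 200 μl of a 10^6 cells/ml R. oryzae spore suspension. After 24 h at 37°C, the diameter of the inhibition zone was measured.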

Mucor circinelloides [21] = assay: Antimicrobial activity against Mucor circinelloides isolate 5904 after 24 hrs in RMPI 1640 medium by broth microdilution method; assay type: functional, organism-based; procedure, shortened: as §1
Rhizopus arrhizus [22] = assay: Antimicrobial activity against Rhizopus oryzae assessed as plasma membrane disruption-related ATP release at 8 ug/ml after 5 mins by Cell Titer-Glo luminescent assay; assay type: functional, organism-based
Procedure, shortened: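 Spores at 10^7 cells/ml in RPMI 1640 were germinated about 6 h at 37°C. Germlings were resuspended in RPMI with colistin at 8 or 32 μg/ml, or drug-free, and shaken at 37°C. Supernatants taken at 5, 30, 60 and 90 min were assayed for released ATP by CellTiter-Glo luminescence.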

Rhizopus arrhizus [23] = assay: Antimicrobial activity against Rhizopus oryzae isolate 6093 after 24 hrs in yeast nitrogen base complete medium by broth microdilution method; assay type: functional, organism-based; procedure, shortened: as §3
[24] = test system: Cunninghamella bertholletiae; assay: Antimicrobial activity against Cunninghamella bertholletiae isolate 5633 after 24 hrs in RMPI 1640 medium by broth microdilution method; assay type: functional, organism-based; procedure, shortened: as §1
Mucor circinelloides [25] = assay: Antimicrobial activity against Mucor circinelloides isolate 4030 after 24 hrs in yeast nitrogen base complete medium by broth microdilution method; assay type: functional, organism-based; procedure, shortened: as §2
Mucor circinelloides [26] = assay: Antimicrobial activity against Mucor circinelloides isolate 4818 after 24 hrs in RMPI 1640 medium by broth microdilution method; assay type: functional, organism-based; procedure, shortened: as §1
Mucor circinelloides [27] = assay: Antimicrobial activity against Mucor circinelloides isolate 5904 after 24 hrs in yeast nitrogen base complete medium by broth microdilution method; assay type: functional, organism-based; procedure, shortened: as §2

- MIC (Rhizopus arrhizus [1]): 16 µg/mL
- MIC (Rhizopus homothallicus [3]): 16 µg/mL
- MIC (Rhizopus arrhizus [4]): 32 µg/mL
- MIC (Rhizopus homothallicus [5]): 128 µg/mL
- MIC (Rhizopus [6]): 128 µg/mL
- MIC (Rhizopus homothallicus [7]): 128 µg/mL
- MIC (Mucor circinelloides [8]): 128 µg/mL
- MIC (Rhizopus arrhizus [9]): 128 µg/mL
- MIC [10]: 32 µg/mL
- MIC (Rhizopus arrhizus [11]): 128 µg/mL
- MIC (Rhizopus arrhizus [13]): 32 µg/mL
- MIC (Rhizopus [14]): 16 µg/mL
- MIC (Rhizopus arrhizus [15]): 16 µg/mL
- MIC (Rhizopus homothallicus [16]): 128 µg/mL
- MIC (Rhizopus arrhizus [17]): 128 µg/mL
- MIC [18]: 128 µg/mL
- MIC (Rhizopus [19]): 128 µg/mL
- MIC (Mucor circinelloides [21]): 16 µg/mL
- MIC (Rhizopus arrhizus [23]): 128 µg/mL
- MIC [24]: 16 µg/mL
- MIC (Mucor circinelloides [25]): 128 µg/mL
- MIC (Mucor circinelloides [26]): 32 µg/mL
- MIC (Mucor circinelloides [27]): 128 µg/mL
Sequence: COLISTIN
- MFC (Rhizopus arrhizus [1]): 64 µg/mL
- Activity (Rhizopus arrhizus [2]): Active
- MFC (Rhizopus homothallicus [3]): 64 µg/mL
- MFC (Rhizopus arrhizus [4]): 32 µg/mL
- MFC (Rhizopus homothallicus [5]): > 128 µg/mL
- MFC (Rhizopus [6]): > 128 µg/mL
- MFC (Rhizopus homothallicus [7]): > 128 µg/mL
- MFC (Mucor circinelloides [8]): > 128 µg/mL
- MFC (Rhizopus arrhizus [9]): > 128 µg/mL
- MFC [10]: 64 µg/mL
- MFC (Rhizopus arrhizus [11]): > 128 µg/mL
- inhibition (Rhizopus arrhizus [12]): inactive
- MFC (Rhizopus arrhizus [13]): 64 µg/mL
- MFC (Rhizopus [14]): 32 µg/mL
- MFC (Rhizopus arrhizus [15]): 32 µg/mL
- MFC (Rhizopus homothallicus [16]): > 128 µg/mL
- MFC (Rhizopus arrhizus [17]): > 128 µg/mL
- MFC [18]: > 128 µg/mL
- MFC (Rhizopus [19]): > 128 µg/mL
- inhibition zone (IZ) (Rhizopus arrhizus [20]): 21 mm
- MFC (Mucor circinelloides [21]): 64 µg/mL
- Activity (Rhizopus arrhizus [22]): Active
- MFC (Rhizopus arrhizus [23]): > 128 µg/mL
- MFC [24]: 64 µg/mL
- MFC (Mucor circinelloides [25]): > 128 µg/mL
- MFC (Mucor circinelloides [26]): 32 µg/mL
- MFC (Mucor circinelloides [27]): > 128 µg/mL

Source: ChEMBL document CHEMBL1212759, “Antifungal activity of colistin against mucorales species in vitro and in a murine model of Rhizopus oryzae pulmonary infection” (Antimicrob Agents Chemother, 2010)
